The source made the active and inactive calls. The rule behind the calls is not given here.

What all share (format): functional
The nature of test [1]: Antioxidant activity assessed as ferric ion reducing power by FRAP method. The procedure, abridged:
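FRAP assay adapted for lipophilic antioxidants: Fe3+–TPTZ complex reduction in 300 mM acetate buffer, pH 3.6, at a 1:500 molar ratio of test compound to ferric ions. Data are mean ± SD of three series run in triplicate, with Student–Newman–Keuls post-hoc ANOVA (p<0.05).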

Test [2] can be described thus: Antioxidant activity assessed as reduction in copper-mediated ascorbic acid oxidation preincubated for 10 mins measured for every 2 mins upto 2 hrs by UV spectrophotometry. In short, it runs like this:
(§1)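 Test compound suspension combined with Chelex-treated water containing 2 µM Cu+. Plate pre-incubated 10 min at 37 °C, then ascorbate added (from a 2 mM stock, pH 7) to a starting 200 µM. A265 read every 2 min for 2 h at 37 °C to obtain the initial depletion rate. Ethanol vehicle served as baseline and DTPA as chelator control. Triplicate.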

The subject of test [3] is Radical scavenging activity. Nature of the test: Antioxidant activity assessed as DPPH free radical scavenging activity. (In general: DPPH is a stable violet radical that fades when it is reduced.)
Test [4] in a line: Antioxidant activity assessed as ABTS+ free radical scavenging activity by TEAC assay. The procedure, abridged:
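TEAC assay measures reduction of the ABTS radical cation, with results expressed as Trolox equivalents. Data are mean ± SD of three series run in triplicate, with Student–Newman–Keuls post-hoc ANOVA (p<0.05).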

Test [5] is described as follows: Antioxidant activity assessed as reduction in copper-mediated ascorbic acid oxidation at 100 uM preincubated for 10 mins measured for every 2 mins upto 2 hrs by UV spectrophotometrya. Also on record: scale not given: the % may be the effect or the level left. In short, it runs like this: as §1
Test [6] can be described thus: Antioxidant activity assessed as nitration product at 1:1 compound to phenol concentration. In short, it runs like this: (§2)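 FeCl3 used as oxidant at 10:1 and 100:1 molar ratios to test compound, with phenolic substrate at 1:1 to compound (FeCl3/compound/phenolic 10:1:1 or 100:1:1), in 50:50 v/v H2O/EtOH. Percent conversion to nitration product determined. Means of triplicate experiments.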

In test [7] the test system is Radical scavenging activity. Put plainly: Antioxidant activity assessed as rate constant for DPPH free radical scavenging activity by stopped flow spectroscopy. In short, it runs like this:
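Stopped-flow rapid mixing with diode-array photometer detection. Antioxidant stocks (ca. 2 mM) and DPPH (200 µM) prepared in ethanol; DPPH (200 µM) in acetonitrile also used. Starting antioxidant concentration after mixing is half the stock. Second-order rate constant derived from the kinetics.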

Test [8] in a line: Antioxidant activity assessed as nitration product using PhOH as substrate at FeCl3 to compound to phenol concentration 10:1:1. In short, it runs like this:
as §2

Test [9] in a line: Antioxidant activity assessed as nitration product using PhOH as substrate at FeCl3 to compound to phenol concentration 100:1:1. In short, it runs like this: as §2
Test [10] in a line: Antioxidant activity assessed as nitration product using PhOMe as substrate at FeCl3 to compound to phenol concentration 10:1:1. In short, it runs like this: as §2
Test [11] can be described thus: Antioxidant activity assessed as nitration product using PhOMe as substrate at FeCl3 to compound to phenol concentration 100:1:1. The procedure, abridged: as §2
The nature of test [12]: Antioxidant activity assessed as nitration product using HOC6H3(Me)2-(2,6) as substrate at FeCl3 to compound to phenol concentration 10:1:1. The procedure, abridged:
as §2

Test [13] in a line: Antioxidant activity assessed as nitration product using HOC6H3(Me)2-(2,6) as substrate at FeCl3 to compound to phenol concentration 100:1:1. In short, it runs like this:
as §2

Test [14] is described as follows: Antioxidant activity assessed as nitration product using MeOC6H3(Me)2-(2,6) as substrate at FeCl3 to compound to phenol concentration 10:1:1. In short, it runs like this:
as §2

Test [15] is described as follows: Antioxidant activity assessed as nitration product using MeOC6H3(Me)2-(2,6) as substrate at FeCl3 to compound to phenol concentration 100:1:1. The procedure, abridged:
as §2

Test [16] in a line: Antioxidant activity assessed as nitration product using HOC6H3(t-Bu)2-(2,6) as substrate at FeCl3 to compound to phenol concentration 10:1:1. The procedure, abridged:
as §2

The nature of test [17]: Antioxidant activity assessed as nitration product using HOC6H3(t-Bu)2-(2,6) as substrate at FeCl3 to compound to phenol concentration 100:1:1. In short, it runs like this: as §2
Test [18] can be described thus: Antioxidant activity assessed as formation of DPPH breakdown product at 0.5 mM incubated for 20 mins by HPLC. The procedure, abridged:
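Aerobic DPPH (0.5 mM) mixed with test compound (0.5 mM) and incubated 20 min at room temperature. Reaction products analysed by HPLC, taking the peak area of the product eluting at 4 min. Mean ± SD of five experiments.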

A short description of test [19]: Antioxidant activity assessed as nitration product at 1:1 compound to salicylic acid concentration. The procedure, abridged:
as §2

Turning to `Cc1cc(N)cc2c1O[C@](C)(CCC[C@H](C)CCC[C@H](C)CCCC(C)C)CC2`, the result in test [1], in test [3] and in test [4] was Active. Moreover, the Activity entry in [2] is “Dose-dependent effect”; in test [5] it was 44.7%.
In the case of `Cc1c(N)cc2c(c1C)O[C@](C)(CCC[C@H](C)CCC[C@H](C)CCCC(C)C)CC2`, the outcome in test [1], in test [3] and in test [4] was Active. For the same molecule, the Activity result was “Dose-dependent effect” in test [2] and 35% in test [5].
For the molecule `CC(C)=CCC/C(C)=C/CC/C(C)=C/CC[C@]1(C)CCc2cc(N)c(C)c(C)c2O1`, the result in [1], in test [3] and in [4] was Active.
Consider `CC(C)=CCC/C(C)=C/CC/C(C)=C/CC[C@]1(C)CCc2c(C)c(N)c(C)c(C)c2O1`, for which the result in [1], in [3] and in test [4] was Active.
For `Cc1c(O)cc2c(c1C)O[C@](C)(CCC[C@H](C)CCC[C@H](C)CCCC(C)C)CC2`, the outcome in [1], in test [3] and in test [4] was Active. For the same molecule, the Activity in test [6] was found to be 13%.
On to `CC(C)=CCC/C(C)=C/CC/C(C)=C/CC[C@]1(C)CCc2cc(O)c(C)c(C)c2O1`, for which the outcome in test [1], in test [3] and in test [4] was Active.
Regarding `Cc1c(C)c2c(c(C)c1O)CCC(C)(CCC(=O)O)O2` (racemic), the outcome in test [1], in [3] and in test [4] was Active.
Regarding `Cc1c(O)cc2c(c1C)OC(C)(CCC(=O)O)CC2` (racemic), the outcome in test [1], in test [3] and in [4] was Active.
Consider `CC(C)=CCC/C(C)=C/CC/C(C)=C/CC[C@]1(C)CCc2c(C)c(O)c(C)c(C)c2O1`, for which the result in [1], in test [3] and in test [4] was Active.
`CC(C)=CCC/C(C)=C/CC/C(C)=C/CC[C@]1(C)CCc2cc(N)cc(C)c2O1`: the outcome in test [1], in test [3] and in test [4] was Active.
As to `Cc1c(C)c2c(c(C)c1N)CC[C@@](C)(CCC[C@H](C)CCC[C@H](C)CCCC(C)C)O2`, the result in test [1], in [3], in [4] and in [18] was Active. Further, the Activity result was “Dose-dependent effect” in [2]; 4290 L/mol/s in [7]; 12% in test [8]; 26% in test [9]; 0% in test [10]; 2% in [11]. Moreover, the Activity in test [12] is 4%; in test [13], 9%; in test [14] it was 0%; in test [16] it was 0.2%; in test [17], 0.4%; in test [5], 19.5%. In addition, in [19], the Activity stood at 8%. Also, in [15], the outcome was inactive.
Regarding `Cc1c(O)cc2c(c1C)OC(C)(C)CC2`, the Activity in [6] turned out to be 3%.
As for `CC(C)=CCC/C(C)=C/CC/C(C)=C/CC[C@]1(C)CCc2cc(O)cc(C)c2O1`, the outcome in test [1], in test [3] and in test [4] was Active.
Consider `Cc1c(C)c2c(c(C)c1O)CC[C@@](C)(CCC[C@H](C)CCC[C@H](C)CCCC(C)C)O2`, for which the outcome in [1], in test [3] and in [4] was Active. Also, the Activity in test [7] came to 280 L/mol/s. Besides, the outcome in [18] was inactive.
Regarding `Cc1cc(O)cc2c1OC(C)(CCC(=O)O)CC2` (racemic), the result in test [1], in [3] and in test [4] was Active.
Regarding `Cc1c(C)c2c(c(C)c1O)CC[C@@](C)(CCCC(C)CCCC(C)CCCC(C)C(=O)O)O2` (mixture of isomers), the result in test [1], in [3] and in test [4] was Active.
Consider `Cc1cc(O)cc2c1O[C@](C)(CCC[C@H](C)CCC[C@H](C)CCCC(C)C)CC2`, for which the result in [1], in test [3] and in test [4] was Active.

(Values after ChEMBL document CHEMBL2150855, “Tocotrienamines and tocopheramines: reactions with radicals and metal ions” (Bioorg Med Chem, 2011).)
